Test results as given in ChEMBL document CHEMBL3232844, “Synthesis and structure activity relationships of schweinfurthin indoles” (2014).

Legend:
Format in all cases: functional
CCRF-CEM = assay: Cytotoxicity against human CCRF-CEM cells
HL-60(TB) = assay: Cytotoxicity against human HL-60(TB) cells
In short: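 Tested within the NCI 60-cell-line screen, with GI50 as the read-out. Values are the average of two independent experiments. The lowest concentration tested was 10 nM.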

MOLT-4 = assay: Cytotoxicity against human MOLT4 cells
In short: (§1)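 Tested in a 60-cell-line human tumor panel screen; the read-out is growth inhibition, reported as GI50 for each cell line.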

SR = assay: Cytotoxicity against human SR cells
In short: (§2)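 Cell line run as part of the 60-cell-line screening panel; growth inhibition was reported as a GI50 for each line.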

A549 = assay: Cytotoxicity against human A549 cells; in short: as §1
HOP-62 = assay: Cytotoxicity against human HOP62 cells; in short: as §1
COLO 205 = assay: Cytotoxicity against human COLO205 cells; in short: as §1
HCC 2998 = assay: Cytotoxicity against human HCC2998 cells; in short: as §1
HCT-116 = assay: Cytotoxicity against human HCT116 cells; in short: as §1
[1] = Cytotoxicity against human HCT15 cells; in short: as §1
HT-29 = assay: Cytotoxicity against human HT-29 cells; in short: as §1
KM12 = assay: Cytotoxicity against human KM12 cells; in short: as §1
SF-268 = assay: Cytotoxicity against human SF268 cells; in short: as §1
SF-295 = assay: Cytotoxicity against human SF295 cells; in short: as §1
SF-539 = assay: Cytotoxicity against human SF539 cells; in short: as §1
SNB-19 = assay: Cytotoxicity against human SNB19 cells; in short: as §1
SNB-75 = assay: Cytotoxicity against human SNB75 cells; in short: as §2
U-251 = assay: Cytotoxicity against human U251 cells; in short: as §2
LOX IMVI = assay: Cytotoxicity against human LOXIMVI cells; in short: as §1
MDA-MB-435 = assay: Cytotoxicity against human MDA-MB-435 cells; in short: as §1
NCI-H322M = assay: Cytotoxicity against human NCI-H322M cells; in short: as §1
NCI-H460 = assay: Cytotoxicity against human NCI-H460 cells; in short: as §1
SK-MEL-2 = assay: Cytotoxicity against human SK-MEL-2 cells; in short: as §1
SK-MEL-5 = assay: Cytotoxicity against human SK-MEL-5 cells; settings: read-out: pLC50 (the source's name) (converted); in short: as §1
[2] = Cytotoxicity against human UACC257 cells; in short: as §2
[3] = Cytotoxicity against human UACC62 cells; settings: UACC-62, read-out: pLC50 (the source's name) (converted); in short: as §2
IGROV-1 = assay: Cytotoxicity against human IGROV1 cells; in short: as §1
[4] = Cytotoxicity against human OVCAR4 cells; in short: as §1
[5] = Cytotoxicity against human OVCAR5 cells; in short: as §1
[6] = Cytotoxicity against human NCI-ADR-RES cells; in short: as §1
SK-OV-3 = assay: Cytotoxicity against human SKOV3 cells; in short: as §1
786-0 = assay: Cytotoxicity against human 786-0 cells; in short: as §1
A498 = assay: Cytotoxicity against human A498 cells; in short: as §1
ACHN = assay: Cytotoxicity against human ACHN cells; in short: as §1
CAKI-1 = assay: Cytotoxicity against human Caki1 cells; in short: as §1
SN12C = assay: Cytotoxicity against human SN12C cells; in short: as §1
TK-10 = assay: Cytotoxicity against human TK10 cells; in short: as §2
PC-3 = assay: Cytotoxicity against human PC3 cells; in short: as §1
DU-145 = assay: Cytotoxicity against human DU145 cells; in short: as §1
MCF7 = assay: Cytotoxicity against human MCF7 cells; in short: as §1
MDA-MB-231 = assay: Cytotoxicity against human MDA-MB-231 cells; in short: as §1
BT-549 = assay: Cytotoxicity against human BT549 cells; in short: as §1
T47D = assay: Cytotoxicity against human T47D cells; in short: as §2
[7] = read-out: pLC50 (the source's name) (converted)

COc1cc(/C=C/c2cc(O)c3c(c2)C[C@@H]2C(C)(C)[C@H](O)CC[C@@]2(C)O3)cc2c1ccn2C
GI50 (CCRF-CEM): 0.0537 µM
CC50 (CCRF-CEM; [7]): 89.1 µM
TGI (CCRF-CEM; read-out: pTGI (converted)): 12.3 µM
GI50 (HL-60(TB)): 0.0447 µM
CC50 (HL-60(TB); [7]): 89.1 µM
TGI (HL-60(TB); read-out: pTGI (converted)): 16.6 µM
GI50 (MOLT-4): 0.0389 µM
CC50 (MOLT-4; [7]): 89.1 µM
TGI (MOLT-4; read-out: pTGI (converted)): 14.8 µM
GI50 (SR): 0.0759 µM
CC50 (SR; [7]): 89.1 µM
TGI (SR; read-out: pTGI (converted)): 39.8 µM
GI50 (A549): 9.55 µM
CC50 (A549; [7]): 58.9 µM
TGI (A549; read-out: pTGI (converted)): 23.4 µM
GI50 (HOP-62): 0.0759 µM
CC50 (HOP-62; [7]): 26.9 µM
TGI (HOP-62; read-out: pTGI (converted)): 4.68 µM
GI50 (COLO 205): 5.62 µM
CC50 (COLO 205; [7]): 42.7 µM
TGI (COLO 205; read-out: pTGI (converted)): 17.8 µM
GI50 (HCC 2998): 0.214 µM
CC50 (HCC 2998; [7]): 45.7 µM
TGI (HCC 2998; read-out: pTGI (converted)): 18.6 µM
GI50 (HCT-116): 0.407 µM
CC50 (HCT-116; [7]): 35.5 µM
TGI (HCT-116; read-out: pTGI (converted)): 13.5 µM
GI50 ([1]; HCT-15): 2.95 µM
CC50 ([1]; HCT-15, read-out: pLC50 (the source's name) (converted)): 33.9 µM
TGI ([1]; HCT-15, read-out: pTGI (converted)): 6.76 µM
GI50 (HT-29): 6.03 µM
CC50 (HT-29; [7]): 41.7 µM
TGI (HT-29; read-out: pTGI (converted)): 15.1 µM
GI50 (KM12): 0.295 µM
CC50 (KM12; [7]): 44.7 µM
TGI (KM12; read-out: pTGI (converted)): 18.6 µM
GI50 (SF-268): 0.0129 µM
CC50 (SF-268; [7]): 69.2 µM
TGI (SF-268; read-out: pTGI (converted)): 24 µM
GI50 (SF-295; read-out: GI50): < 0.012 µM
GI50 (SF-295; read-out: pGI50 (converted)): 0.0209 µM
CC50 (SF-295; [7]): 1.95 µM
TGI (SF-295; read-out: pTGI (converted)): 0.0437 µM
GI50 (SF-539): 1.62 µM
CC50 (SF-539; [7]): 45.7 µM
TGI (SF-539; read-out: pTGI (converted)): 13.2 µM
GI50 (SNB-19): 0.0141 µM
CC50 (SNB-19; [7]): 41.7 µM
TGI (SNB-19; read-out: pTGI (converted)): 13.8 µM
GI50 (SNB-75): 0.0525 µM
CC50 (SNB-75; [7]): 35.5 µM
TGI (SNB-75; read-out: pTGI (converted)): 5.37 µM
GI50 (U-251): 0.141 µM
CC50 (U-251; [7]): 43.7 µM
TGI (U-251; read-out: pTGI (converted)): 15.5 µM
GI50 (LOX IMVI): 0.123 µM
CC50 (LOX IMVI; [7]): 26.9 µM
TGI (LOX IMVI; read-out: pTGI (converted)): 4.57 µM
GI50 (MDA-MB-435): 0.389 µM
CC50 (MDA-MB-435; [7]): 61.7 µM
TGI (MDA-MB-435; read-out: pTGI (converted)): 9.12 µM
GI50 (NCI-H322M): 13.2 µM
CC50 (NCI-H322M; [7]): 60.3 µM
TGI (NCI-H322M; read-out: pTGI (converted)): 28.2 µM
GI50 (NCI-H460): 0.309 µM
CC50 (NCI-H460; [7]): 89.1 µM
TGI (NCI-H460; read-out: pTGI (converted)): 23.4 µM
GI50 (SK-MEL-2): 2.29 µM
CC50 (SK-MEL-2; [7]): 43.7 µM
TGI (SK-MEL-2; read-out: pTGI (converted)): 17 µM
CC50 (SK-MEL-5): 12 µM
GI50 ([2]; UACC-257): 0.0389 µM
CC50 ([2]; UACC-257, read-out: pLC50 (the source's name) (converted)): 64.6 µM
TGI ([2]; UACC-257, read-out: pTGI (converted)): 25.1 µM
CC50 [3]: 21.4 µM
GI50 (IGROV-1): 10.7 µM
CC50 (IGROV-1; [7]): 89.1 µM
TGI (IGROV-1; read-out: pTGI (converted)): 25.7 µM
GI50 ([4]; OVCAR-4): 8.51 µM
CC50 ([4]; OVCAR-4, read-out: pLC50 (the source's name) (converted)): 56.2 µM
TGI ([4]; OVCAR-4, read-out: pTGI (converted)): 24 µM
GI50 ([5]; OVCAR-5): 11.2 µM
CC50 ([5]; OVCAR-5, read-out: pLC50 (the source's name) (converted)): 53.7 µM
TGI ([5]; OVCAR-5, read-out: pTGI (converted)): 21.9 µM
GI50 [6]: 9.55 µM
CC50 [6, 7]: 89.1 µM
TGI ([6]; read-out: pTGI (converted)): 46.8 µM
LC50 (SK-OV-3): 89.1 µM
TGI (SK-OV-3; read-out: pTGI (converted)): 35.5 µM
GI50 (786-0): 0.0275 µM
LC50 (concentration killing 50% of cells) (786-0): 7.94 µM
TGI (786-0; read-out: pTGI (converted)): 1.7 µM
GI50 (A498): 0.0437 µM
CC50 (A498; [7]): 53.7 µM
TGI (A498; read-out: pTGI (converted)): 9.33 µM
GI50 (ACHN): 1.23 µM
LC50 (concentration killing 50% of cells) (ACHN): 50.1 µM
TGI (ACHN; read-out: pTGI (converted)): 17.8 µM
GI50 (CAKI-1): 0.479 µM
LC50 (CAKI-1): 89.1 µM
TGI (CAKI-1; read-out: pTGI (converted)): 9.12 µM
GI50 (SN12C): 10.5 µM
LC50 (SN12C): 52.5 µM
TGI (SN12C; read-out: pTGI (converted)): 23.4 µM
GI50 (TK-10): 9.77 µM
LC50 (TK-10): 63.1 µM
TGI (TK-10; read-out: pTGI (converted)): 25.1 µM
GI50 (PC-3): 0.741 µM
LC50 (PC-3): 89.1 µM
TGI (PC-3; read-out: pTGI (converted)): 38 µM
GI50 (DU-145): 5.62 µM
LC50 (50% lethal concentration) (DU-145): 42.7 µM
TGI (DU-145; read-out: pTGI (converted)): 19.1 µM
GI50 (MCF7): 0.661 µM
LC50 (MCF7): 50.1 µM
TGI (MCF7; read-out: pTGI (converted)): 12.3 µM
GI50 (MDA-MB-231): 3.89 µM
LC50 (MDA-MB-231): 51.3 µM
TGI (MDA-MB-231; read-out: pTGI (converted)): 19.1 µM
GI50 (BT-549): 0.138 µM
CC50 (BT-549; [7]): 52.5 µM
TGI (BT-549; read-out: pTGI (converted)): 20.4 µM
GI50 (T47D): 7.41 µM
CC50 (T47D; [7]): 63.1 µM
TGI (T47D; read-out: pTGI (converted)): 23.4 µM
